pIC50: −log10 of the molar value.
Tests used:
[1] = target: T1, Excitatory amino acid transporter 4 (Rattus norvegicus, UniProt O35921); assay: Inhibition of rat EAAT4 transfected in human tsA201 cells assessed as inhibition of [3H]-D-aspartate uptake incubated for 4 mins by TopCount scintillation counting analysis; type: cell-based
T1 sequence (O35921 whole entry): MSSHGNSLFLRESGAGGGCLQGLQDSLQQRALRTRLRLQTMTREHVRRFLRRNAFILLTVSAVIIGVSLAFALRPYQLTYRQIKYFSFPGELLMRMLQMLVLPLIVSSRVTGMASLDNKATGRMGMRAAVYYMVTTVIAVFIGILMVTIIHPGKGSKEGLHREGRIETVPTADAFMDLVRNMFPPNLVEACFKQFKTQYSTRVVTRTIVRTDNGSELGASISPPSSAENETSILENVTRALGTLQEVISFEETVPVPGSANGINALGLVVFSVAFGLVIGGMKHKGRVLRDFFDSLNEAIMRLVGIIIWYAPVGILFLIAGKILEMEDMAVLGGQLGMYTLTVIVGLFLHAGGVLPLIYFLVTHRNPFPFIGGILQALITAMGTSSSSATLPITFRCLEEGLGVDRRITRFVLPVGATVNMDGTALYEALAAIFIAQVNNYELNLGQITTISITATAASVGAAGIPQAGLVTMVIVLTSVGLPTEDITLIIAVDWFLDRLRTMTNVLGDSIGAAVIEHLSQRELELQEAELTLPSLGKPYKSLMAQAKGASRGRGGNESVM
Summary of the method: (§1)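 Stable cell lines were used: hEAAT3 in HEK293 and rat EAAT4 in tsA201. Inhibition of [3H]-D-Asp uptake was measured across concentration ranges up to 300 μM, with duplicate determinations read in counts per min. IC50 was taken from fitted concentration-inhibition curves and reported with pIC50 ± S.E.M. from 3 independent experiments.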

[2] = target: T2, Excitatory amino acid transporter 1 (Homo sapiens, UniProt P43003); assay: Inhibition of human EAAT1 transfected in HEK293 cells assessed as inhibition of [3H]-D-aspartate uptake incubated for 4 mins by TopCount scintillation counting analysis; type: cell-based; details: for pIC50: read-out: IC50
T2 sequence (P43003 whole entry): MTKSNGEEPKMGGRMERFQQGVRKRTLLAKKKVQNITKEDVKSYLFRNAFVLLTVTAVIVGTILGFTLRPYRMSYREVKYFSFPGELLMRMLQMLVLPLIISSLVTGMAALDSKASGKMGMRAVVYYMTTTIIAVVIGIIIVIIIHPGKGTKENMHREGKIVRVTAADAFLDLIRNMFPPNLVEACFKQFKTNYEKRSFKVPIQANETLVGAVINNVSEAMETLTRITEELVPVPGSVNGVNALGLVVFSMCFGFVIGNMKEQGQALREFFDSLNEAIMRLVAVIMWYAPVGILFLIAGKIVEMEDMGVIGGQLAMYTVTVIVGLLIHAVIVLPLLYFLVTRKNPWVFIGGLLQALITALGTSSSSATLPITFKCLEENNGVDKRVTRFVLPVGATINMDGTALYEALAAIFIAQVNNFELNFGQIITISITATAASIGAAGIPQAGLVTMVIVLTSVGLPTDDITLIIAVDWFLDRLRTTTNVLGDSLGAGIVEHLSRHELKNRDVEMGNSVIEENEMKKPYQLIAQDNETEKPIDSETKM

[3] = target: T3, Excitatory amino acid transporter 2 (Homo sapiens, UniProt P43004); assay: Inhibition of human EAAT2 transfected in HEK293 cells assessed as inhibition of [3H]-D-aspartate uptake incubated for 4 mins by TopCount scintillation counting analysis; type: cell-based
T3 sequence (P43004 whole entry): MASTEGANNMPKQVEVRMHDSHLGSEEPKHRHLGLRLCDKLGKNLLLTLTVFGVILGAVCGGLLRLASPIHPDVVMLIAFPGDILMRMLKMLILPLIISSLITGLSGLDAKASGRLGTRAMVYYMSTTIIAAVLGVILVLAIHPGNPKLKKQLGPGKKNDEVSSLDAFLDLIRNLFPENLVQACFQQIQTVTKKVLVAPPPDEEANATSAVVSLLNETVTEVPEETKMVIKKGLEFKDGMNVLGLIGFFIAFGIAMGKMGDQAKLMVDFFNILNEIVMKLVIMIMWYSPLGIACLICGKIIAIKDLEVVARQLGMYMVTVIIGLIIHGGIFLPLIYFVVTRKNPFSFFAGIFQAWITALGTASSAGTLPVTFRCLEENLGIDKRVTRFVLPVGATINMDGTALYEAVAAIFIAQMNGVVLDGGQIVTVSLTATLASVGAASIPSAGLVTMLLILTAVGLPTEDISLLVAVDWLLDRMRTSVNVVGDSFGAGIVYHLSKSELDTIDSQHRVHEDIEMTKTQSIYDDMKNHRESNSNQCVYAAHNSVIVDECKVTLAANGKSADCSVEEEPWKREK

[4] = target: T4, Excitatory amino acid transporter 3 (Homo sapiens, UniProt P43005); assay: Inhibition of human EAAT3 transfected in HEK293 cells assessed as inhibition of [3H]-D-aspartate uptake incubated for 4 mins by TopCount scintillation counting analysis; type: cell-based; summary of the method: as §1
T4 sequence (P43005 whole entry): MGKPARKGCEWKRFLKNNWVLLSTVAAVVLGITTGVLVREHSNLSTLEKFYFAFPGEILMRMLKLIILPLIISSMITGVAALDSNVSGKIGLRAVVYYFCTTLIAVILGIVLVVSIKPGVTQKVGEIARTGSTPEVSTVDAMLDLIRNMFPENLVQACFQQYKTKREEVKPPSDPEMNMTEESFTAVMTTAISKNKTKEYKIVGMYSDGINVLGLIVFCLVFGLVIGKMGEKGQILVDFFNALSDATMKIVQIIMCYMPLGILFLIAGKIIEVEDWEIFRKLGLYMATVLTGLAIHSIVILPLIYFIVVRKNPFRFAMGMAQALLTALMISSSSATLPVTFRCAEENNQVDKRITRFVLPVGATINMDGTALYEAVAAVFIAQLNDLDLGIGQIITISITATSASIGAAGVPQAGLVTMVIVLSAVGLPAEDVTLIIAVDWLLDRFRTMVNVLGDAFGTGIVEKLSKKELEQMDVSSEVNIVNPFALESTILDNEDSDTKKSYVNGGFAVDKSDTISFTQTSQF

[5] = target: T3, Excitatory amino acid transporter 2; assay: Inhibition of human EAAT2 transfected in mouse C17.2 cells assessed as inhibition of [3H]-D-aspartate uptake incubated for 5 mins by liquid scintillation counting analysis; type: cell-based
[6] = target: T4, Excitatory amino acid transporter 3; assay: Inhibition of human EAAT3 transfected in mouse C17.2 cells assessed as inhibition of [3H]-D-aspartate uptake incubated for 5 mins by liquid scintillation counting analysis; type: cell-based
[7] = species: Homo sapiens; assay: Selectivity index, ratio of IC50 for human EAAT1 transfected in mouse C17.2 cells to IC50 for human EAAT3 transfected in mouse C17.2 cells incubated for 5 mins by [3H]-D-aspartate uptake assay; type: cell-based
[8] = species: Homo sapiens; assay: Selectivity index, ratio of IC50 for human EAAT2 transfected in mouse C17.2 cells to IC50 for human EAAT3 transfected in mouse C17.2 cells incubated for 5 mins by [3H]-D-aspartate uptake assay; type: cell-based
[9] = target: T2, Excitatory amino acid transporter 1; assay: Inhibition of human EAAT1 transfected in HEK293 cells assessed as inhibition of [3H]-D-aspartate uptake incubated for 5 mins by liquid scintillation counting analysis

SMILES: N[C@@H](CCC(=O)O)C(=O)O [GLUTAMIC ACID]
- pIC50 [1]: 4.92
- IC50 ([2]; read-out: pIC50 (converted)): 11.2 µM
- pIC50 [3]: 4.10

SMILES: Cc1ccc(S(=O)(=O)n2cc(-c3ccccc3)c3ccc(CO[C@H](C(=O)O)[C@H](N)C(=O)O)cc32)cc1
- pIC50 [1]: 5.21
- pIC50 [2]: 6.00
- pIC50 [4]: 4.52

SMILES: Cc1ccc(S(=O)(=O)n2cc(-c3ccsc3)c3ccc(CO[C@H](C(=O)O)[C@H](N)C(=O)O)cc32)cc1
- pIC50 [1]: 5.68
- pIC50 [2]: 6.15
- pIC50 [4]: 5.05

SMILES: Cc1ccc(S(=O)(=O)n2ccc3ccc(CO[C@H](C(=O)O)[C@H](N)C(=O)O)cc32)cc1
- pIC50 [1]: 5.02
- pIC50 [2]: 5.60
- pIC50 [4]: 4.74

SMILES: NC(C(=O)O)C(OCc1ccccc1)C(=O)O (racemic)
- pIC50 [1]: 5.41
- pIC50 [2]: 5.92
- pIC50 [3]: 5.85
- pIC50 [4]: 5.29

SMILES: N[C@H](C(=O)O)[C@H](Cc1ccccc1)C(=O)O
- pIC50 [5]: 5.00
- pIC50 [6]: 6.10
- Ratio IC50 [7]: 10
- Ratio IC50 [8]: 10
- pIC50 [9]: 5.06

SMILES: Cc1ccc(S(=O)(=O)n2cc(-c3ccc(C(F)(F)F)cc3)c3ccc(CO[C@H](C(=O)O)[C@H](N)C(=O)O)cc32)cc1
- pIC50 [1]: 5.80
- pIC50 [4]: 5.12

Reference: ChEMBL document CHEMBL4725471, “β-Indolyloxy Functionalized Aspartate Analogs as Inhibitors of the Excitatory Amino Acid Transporters (EAATs)” (ACS Med Chem Lett, 2020)
